Sampled rows, rich in hits. Any-hit rate of the full collection: about 3.1%.
KCNQ1 act: potentiates or activates the human KCNQ1 potassium channel; 310,000 compounds, 0.35% hits; B-score at 10 µM; CHO-K1 KCNQ1, thallium flux FluxOR fluorescence; stronger effect = higher value; AID 2648; P51787;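 active = fluorescence ratio B-score, a plate-corrected score, at least three library SD, with initial intensity B-score within 5 SD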
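assay system = CHO-K1 cells stably expressing KCNQ1 | medium = assay buffer, equal DMSO in all wells | timing = 37 °C overnight plating, 90-min dark dye load, 20-min compound pretreatment | measured by = kinetic FluxOR thallium fluorescence, 10-s 1-Hz baseline, 110-s post-stimulus read | measure = fluorescence change relative to baseline, converted to B score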
KCNK3 inh: human KCNK3 channel inhibition, primary screen. AID 602410. CHO-KCNK3 thallium flux, FluxOR fluorescence; stronger effect = lower value. 340,000 compounds, 0.84% hits. O14649. B-score at 10 µM;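 active = B-score under library mean minus 4 SD, starting fluorescence ratio at most library mean plus 5 SD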;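 note: more negative B-score means stronger inhibition of thallium flux through KCNK3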
KCNK9 inh: blocks the human KCNK9 two-pore domain potassium channel. HEK293 KCNK9, FluxOR thallium flux fluorescence; stronger effect = lower value. B-score at 10 µM. 310,000 compounds, 1.2% hits;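 active = ratio B-score over 3 SD below the library mean, with starting fluorescence within 5 SD of its mean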;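 note: negative B-score means less thallium flux so channel inhibition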
KCNQ1 inh: human KCNQ1 channel inhibition; 310,000 compounds, 1.3% hits; CHO-K1 KCNQ1, FluxOR thallium flux fluorescence; stronger effect = higher value; P51787; AID 2642; B-score at 10 µM;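 active = compounds whose thallium flux B-score, printed positive for inhibition, exceeds three library SD while starting fluorescence stays within three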;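 note: channel opened by potassium depolarization with thallium stimulus after 20 min compound exposure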
hERG rescue: hERG (human) protection from proarrhythmic block; Q12809; CHO-hERG, FluxOR thallium flux, dofetilide IC70 present; activation (rescue from dofetilide block), less the hit threshold, % at 10 µM; 310,000 compounds, 0.51% hits; AID 1511;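 active = activation above the mean of controls blocked by dofetilide plus 5 SD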;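 note: thallium influx through hERG after potassium depolarization seen as dye fluorescence rise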
KCNK3 inh conf: human KCNK3 channel inhibition, confirmation assay; shares compounds with KCNK3 inh; CHO-KCNK3 thallium flux, FluxOR fluorescence; 0% buffer, 100% carvedilol maximal block; ratio percent of control, % at 10 µM; 2,400 compounds, 99% hits; AID 651638;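 active = ratio percent of control, averaged over triplicates, above buffer control mean plus 5 SD, cut at about 64% in these data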;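 note: ratio is the fluorescence rise from min to max over baseline after thallium stimulus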
KCNK3 noninduced: activity in cells without induced KCNK3 expression; shares compounds with KCNK3 inh; non-induced KCNK3 parental cells, FluxOR thallium flux; stronger effect = lower value; thallium flux ratio (lower = more inhibition) at 10 µM; 2,400 compounds, 40% hits; AID 651747;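 active = thallium flux ratio, averaged over three wells, more than 5 SD below the buffer control mean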;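 note: host cells are CHO cells without KCNK3 induction; ratio is peak minus trough fluorescence over baseline then normalized to buffer controls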
* marks the source's active call; other numbers are inactive results.

How did O=C(CCNS(=O)(=O)c1ccccc1F)N1CCN(C(c2ccccc2)c2ccccc2)CC1 do in these assays?
KCNQ1 act: inactive; KCNK3 inh: -8.9*; KCNK9 inh: -7.4*; KCNQ1 inh: inactive; hERG rescue: -14; KCNK3 inh conf: 101*; KCNK3 noninduced: inactive

Results for CCN1CCSc2ccc(C(=O)NCc3ccccc3Br)cc21 ?
KCNQ1 act: inactive; KCNK3 inh: -9.7*; KCNK9 inh: inactive; KCNQ1 inh: inactive; hERG rescue: -15; KCNK3 inh conf: 104*; KCNK3 noninduced: 0.15*

What do the screens show for `O=C(NCCCn1ccnc1)C1CCCN(S(=O)(=O)c2ccc(F)cc2)C1` (stereo unspecified)?
KCNQ1 act: inactive; KCNK3 inh: inactive; KCNK9 inh: inactive; KCNQ1 inh: inactive; hERG rescue: -6

How did COc1ccc(N2CCOCC2)c(NC(=O)c2cccc3ccccc23)c1 do in these assays?
KCNQ1 act: inactive; KCNK3 inh: -9.5*; KCNK9 inh: inactive; KCNQ1 inh: inactive; hERG rescue: -7; KCNK3 inh conf: 108*; KCNK3 noninduced: inactive

Results for Cc1nn(CCCC(=O)Nc2cc(Oc3ccc(F)cc3)cc([N+](=O)[O-])c2)c(C)c1[N+](=O)[O-] ?
KCNQ1 act: inactive; KCNK3 inh: -8.9*; KCNK9 inh: inactive; KCNQ1 inh: inactive; hERG rescue: -9; KCNK3 inh conf: 125*; KCNK3 noninduced: inactive

How did CCOc1ccccc1NC(=O)C(NCCc1ccc(OC)cc1)c1ccccc1 (stereo unspecified) do in these assays?
KCNQ1 act: inactive; KCNK3 inh: -10*; KCNK9 inh: inactive; KCNQ1 inh: 6*; hERG rescue: -6; KCNK3 inh conf: 132*; KCNK3 noninduced: 0.13*

How did Cc1ccc(NC(=O)CN2C(=O)S/C(=C\c3cccn3-c3cccc(C(=O)O)c3)C2=O)cc1C do in these assays?
KCNQ1 act: inactive; KCNK3 inh: inactive; KCNK9 inh: inactive; KCNQ1 inh: inactive; hERG rescue: -8

Results for O=S(=O)(c1ccc(S(=O)(=O)N(Cc2ccccc2)Cc2ccco2)cc1)N1CCCC1 ?
KCNQ1 act: inactive; KCNK3 inh: inactive; KCNK9 inh: inactive; KCNQ1 inh: inactive; hERG rescue: -6

How did O=C(NCc1nnc(SCC(=O)N2CCCC2)o1)c1cccc(C(F)(F)F)c1 do in these assays?
KCNQ1 act: inactive; KCNK3 inh: inactive; KCNK9 inh: inactive; KCNQ1 inh: inactive; hERG rescue: -5

What do the screens show for `CC(C)OCCCNC(=O)c1cn(C)c2ccc(S(=O)(=O)N(C)C3CCCCC3)cc2c1=O`?
KCNQ1 act: inactive; KCNK3 inh: -9.1*; KCNK9 inh: inactive; KCNQ1 inh: inactive; hERG rescue: -10; KCNK3 inh conf: 90*; KCNK3 noninduced: 0.14*

What do the screens show for `COc1cccc(-c2nc(C(=O)NCC3CCCO3)cc3c2[nH]c2ccccc23)c1` (stereo unspecified)?
KCNQ1 act: inactive; KCNK3 inh: -11*; KCNK9 inh: -6.8*; KCNQ1 inh: inactive; hERG rescue: -25; KCNK3 inh conf: 64*; KCNK3 noninduced: 0.15*

What do the screens show for `COc1ccc2ccccc2c1CN1CCN(C(=O)c2ccco2)CC1`?
KCNQ1 act: inactive; KCNK3 inh: -11*; KCNK9 inh: inactive; KCNQ1 inh: inactive; hERG rescue: -1; KCNK3 inh conf: 90*; KCNK3 noninduced: inactive

What do the screens show for `O=C1c2cccc3cccc(c23)N1Cc1cccc(F)c1`?
KCNQ1 act: inactive; KCNK3 inh: -14*; KCNK9 inh: inactive; KCNQ1 inh: inactive; hERG rescue: -2; KCNK3 inh conf: 101*; KCNK3 noninduced: inactive

Results for O=C(COC(=O)c1cc(S(=O)(=O)N2CCc3ccccc3C2)ccc1Cl)NCc1ccco1 ?
KCNQ1 act: inactive; KCNK3 inh: -9.4*; KCNK9 inh: inactive; KCNQ1 inh: inactive; hERG rescue: -6; KCNK3 inh conf: 97*; KCNK3 noninduced: inactive

What do the screens show for `COc1ccc(CNc2nc(-c3ccccc3)nc3ccccc23)cc1OC`?
KCNQ1 act: inactive; KCNK3 inh: -17*; KCNK9 inh: inactive; KCNQ1 inh: inactive; hERG rescue: -6; KCNK3 inh conf: 114*; KCNK3 noninduced: 0.14*

How did CCSc1nnc(-c2cccc(S(=O)(=O)N(CC)CC)c2)n1Cc1ccccc1 do in these assays?
KCNQ1 act: inactive; KCNK3 inh: -9.8*; KCNK9 inh: inactive; KCNQ1 inh: inactive; hERG rescue: -28; KCNK3 inh conf: 93*; KCNK3 noninduced: inactive

Results for CCOc1ccccc1NC1c2ccccc2C(=O)N1Cc1ccco1 (stereo unspecified) ?
KCNQ1 act: inactive; KCNK3 inh: -11*; KCNK9 inh: inactive; KCNQ1 inh: inactive; hERG rescue: -12; KCNK3 inh conf: 98*; KCNK3 noninduced: inactive

What do the screens show for `Cc1cc(NC(=O)C(C)SCC(=O)Nc2cc(C(F)(F)F)ccc2N2CCOCC2)no1` (stereo unspecified)?
KCNQ1 act: inactive; KCNK3 inh: inactive; KCNK9 inh: inactive; KCNQ1 inh: inactive; hERG rescue: -15

What do the screens show for `COc1cc(/C=C(\C#N)c2nc3ccccc3[nH]2)cc(OC)c1O`?
KCNQ1 act: inactive; KCNK3 inh: -16*; KCNK9 inh: inactive; KCNQ1 inh: inactive; hERG rescue: -16; KCNK3 inh conf: 0; KCNK3 noninduced: inactive

Results for NNC(=O)CSc1nc(-c2ccccc2)cn1-c1ccccc1 ?
KCNQ1 act: inactive; KCNK3 inh: inactive; KCNK9 inh: inactive; KCNQ1 inh: inactive; hERG rescue: -5

Results for Oc1ccccc1/C=N/Nc1cccc2cccnc12 ?
KCNQ1 act: inactive; KCNK3 inh: -11*; KCNK9 inh: inactive; KCNQ1 inh: inactive; hERG rescue: -9; KCNK3 inh conf: 98*; KCNK3 noninduced: inactive

Results for O=C(NCc1ccccc1Cl)C1CCN(C(=O)c2ccco2)CC1 ?
KCNQ1 act: inactive; KCNK9 inh: inactive; KCNQ1 inh: inactive; hERG rescue: -8

How did COc1ccc(CN2C(=O)c3cccc4cccc2c34)cc1F do in these assays?
KCNQ1 act: inactive; KCNK3 inh: -9.3*; KCNK9 inh: inactive; KCNQ1 inh: inactive; hERG rescue: -9; KCNK3 inh conf: 90*; KCNK3 noninduced: inactive

How did COc1ccc(OC(=O)N2C/C(=C/c3ccccc3)C(=O)/C(=C\c3ccccc3)C2)cc1 do in these assays?
KCNK3 inh: inactive

Results for CCC(=O)NNC(=S)NC(=O)c1ccc(C)cc1 ?
KCNQ1 act: inactive; KCNK3 inh: inactive; KCNK9 inh: inactive; KCNQ1 inh: inactive; hERG rescue: -5
